Tests used:
[1] = target: T1, Metabotropic glutamate receptor 4 (Homo sapiens, UniProt Q14833); assay: Allosteric modulator activity at human mGlu4 receptor expressed in CHO cells coexpressing Gqi5 assessed as effect on calcium flux; type: functional, cell-based
[2] = target: T1, Metabotropic glutamate receptor 4; assay: Allosteric modulator activity at human mGlu4 receptor expressed in CHO cells coexpressing Gqi5 assessed as effect on calcium flux in relative to glutamate; type: functional, cell-based
Summary of the method: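 hmGluR4/Gqi5 stably transfected CHO cells, 30,000/well, grown overnight at 37 °C, 5% CO2; loaded with 1 μM Fluo-4 AM for 45 min at 37 °C in HBSS/20 mM HEPES/2.5 mM probenecid. Baseline fluorescence read (ex 470, em 540 nm); compound preincubated ~2.5 min, then glutamate EC20, then EC80 2 min later. Ca2+ flux read; 10-point 1:3 concentration-response curves.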

T1 sequence (Q14833 whole entry): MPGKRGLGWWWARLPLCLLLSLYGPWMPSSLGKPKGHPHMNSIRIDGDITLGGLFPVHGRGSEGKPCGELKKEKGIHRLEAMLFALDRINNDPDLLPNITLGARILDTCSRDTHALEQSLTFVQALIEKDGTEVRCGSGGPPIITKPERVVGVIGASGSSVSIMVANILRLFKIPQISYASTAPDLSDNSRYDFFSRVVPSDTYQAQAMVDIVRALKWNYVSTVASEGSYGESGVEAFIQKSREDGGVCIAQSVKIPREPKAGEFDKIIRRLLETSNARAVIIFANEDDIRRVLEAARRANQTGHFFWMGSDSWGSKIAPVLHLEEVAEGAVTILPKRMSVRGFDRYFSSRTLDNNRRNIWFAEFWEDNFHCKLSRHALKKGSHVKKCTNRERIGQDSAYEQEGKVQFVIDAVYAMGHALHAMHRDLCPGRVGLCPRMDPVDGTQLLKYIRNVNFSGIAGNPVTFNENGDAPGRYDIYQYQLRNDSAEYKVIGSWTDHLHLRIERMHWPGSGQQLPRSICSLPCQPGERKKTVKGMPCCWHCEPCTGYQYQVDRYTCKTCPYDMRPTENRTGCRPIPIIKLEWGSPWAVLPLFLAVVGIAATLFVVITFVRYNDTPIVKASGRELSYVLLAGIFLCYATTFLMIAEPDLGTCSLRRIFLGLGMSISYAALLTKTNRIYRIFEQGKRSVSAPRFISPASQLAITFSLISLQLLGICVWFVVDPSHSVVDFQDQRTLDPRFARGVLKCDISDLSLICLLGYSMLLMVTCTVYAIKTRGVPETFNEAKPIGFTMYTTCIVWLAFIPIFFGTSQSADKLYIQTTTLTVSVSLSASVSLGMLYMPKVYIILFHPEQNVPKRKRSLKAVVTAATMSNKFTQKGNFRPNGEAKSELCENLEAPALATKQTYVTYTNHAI

| Structure (SMILES) | EC50 ([1]; cho) | EC50 ([1]; read-out: EC50) [µM] | Emax [2] [%] |
| --- | --- | --- | --- |
| O=C(NCc1ccccc1)[C@H]1CCCC[C@H]1C(=O)O | Not Active | – | – |
| O=C(O)CCC(=O)Nc1cc(Cl)cc(Cl)c1 | Not Active | – | – |
| O=C(Nc1ccc(F)c(F)c1)[C@H]1CCCC[C@H]1C(=O)O | Not Active | – | – |
| O=C(NC1CCC1)[C@H]1CCCC[C@H]1C(=O)O | Not Active | – | – |
| NC(=O)[C@@H]1CCCC[C@@H]1C(=O)Nc1cc(Cl)cc(Cl)c1 | – | 0.95 | 104 |
| O=C(Nc1cc(C(F)(F)F)cc(C(F)(F)F)c1)[C@H]1CCCC[C@H]1C(=O)O | Not Active | – | – |
| O=C(NN1CCOCC1)[C@H]1CCCC[C@H]1C(=O)O | Not Active | – | – |
| O=C(Nc1cc(Cl)cc(Cl)c1)[C@H]1CC=CC[C@H]1C(=O)O | – | 2.7 | 150 |
| N#C[C@@H]1CCCC[C@@H]1C(=O)Nc1cc(Cl)cc(Cl)c1 | – | 2 | 55 |
| O=C(O)[C@@H]1CCC[C@H](C(=O)Nc2cc(Cl)cc(Cl)c2)C1 | Not Active | – | – |
| O=C(Nc1ccccn1)[C@H]1CCCC[C@H]1C(=O)O | Not Active | – | – |
| NC(=O)[C@@H]1CC=CC[C@@H]1C(=O)Nc1cc(Cl)cc(Cl)c1 | – | 3.1 | 94 |
| O=C(Nc1cc(Cl)cc(Cl)c1)[C@H]1CCCC[C@H]1c1nnn[nH]1 | – | > 10 | 152 |
| O=C(NC1CCCCC1)[C@H]1CCCC[C@H]1C(=O)O | Not Active | – | – |
| O=C(Nc1cc(Cl)cc(Cl)c1)[C@H]1CCCC[C@H]1c1nsc(=O)[nH]1 | Not Active | – | – |
| O=C(Nc1cc(Cl)cc(Cl)c1)[C@H]1CCCC[C@H]1C(=O)O (relative stereo) | – | 0.74 | 127 |
| CC1(C)[C@H](C(=O)Nc2cc(Cl)cc(Cl)c2)[C@@H]1C(=O)O | Not Active | – | – |
| Cc1cc(C)cc(NC(=O)[C@H]2CCCC[C@H]2C(=O)O)c1 | Not Active | – | – |
| O=C(Nc1cc(Cl)cc(Cl)c1)[C@H]1CCCC[C@H]1C(=O)N1CCOCC1 | Not Active | – | – |
| Cc1ccc(NC(=O)[C@H]2CCCC[C@H]2C(=O)O)cc1C | Not Active | – | – |
| O=C(Nc1ccccc1)[C@H]1CCCC[C@H]1C(=O)O | – | > 10 | 39 |
| O=C(Nc1cc(Cl)cc(Cl)c1)[C@@H]1[C@H](C(=O)O)[C@H]2C=C[C@@H]1C2 | Not Active | – | – |
| CCCNC(=O)[C@@H]1CCCC[C@@H]1C(=O)Nc1cc(Cl)cc(Cl)c1 | – | 9.6 | 57 |
| O=C(Nc1cc(Cl)cc(Cl)c1)[C@H]1CCCC[C@H]1C(=O)NC1CCCC1 | Not Active | – | – |
| CNC(=O)[C@@H]1CCCC[C@@H]1C(=O)Nc1cc(Cl)cc(Cl)c1 | – | 10 | 106 |
| O=C(Nc1cc(Cl)cc(Cl)c1)[C@H]1CC[C@H]1C(=O)O (single isomer, unassigned) | Not Active | – | – |

Continued, values first:

| EC50 ([1]; cho) | EC50 ([1]; read-out: EC50) [µM] | Emax [2] [%] | Structure (SMILES) |
| --- | --- | --- | --- |
| Not Active | – | – | O=C(Nc1cc(Cl)cc(Cl)c1)[C@H]1CCC[C@H]1C(=O)O |
| Not Active | – | – | O=C(Nc1cc(F)cc(F)c1)[C@H]1CCCC[C@H]1C(=O)O |
| Not Active | – | – | O=C(Nc1cc(Cl)cc(Cl)c1)[C@H]1CCCC[C@H]1C(=O)NC1CC1 |
| – | 10 | 80 | O=C(Nc1cc(Cl)cc(Cl)c1)[C@H]1CCCC[C@H]1C(=O)NCC1CC1 |
| Not Active | – | – | O=C(O)C1CCCN(C(=O)Nc2cc(Cl)cc(Cl)c2)C1 (stereo not given) |
| Not Active | – | – | CC1=CC[C@H](C(=O)Nc2cc(Cl)cc(Cl)c2)[C@H](C(=O)O)C1 |
| – | 2 | 138 | O=C(Nc1cc(F)cc(Cl)c1)[C@H]1CCCC[C@H]1C(=O)O |
| – | 3.3 | 152 | O=C1[C@H]2CCCC[C@H]2C(=O)N1c1cc(Cl)cc(Cl)c1 |
| Not Active | – | – | CN(C)C(=O)[C@@H]1CCCC[C@@H]1C(=O)Nc1cc(Cl)cc(Cl)c1 |
| Not Active | – | – | O=C(Nc1cc(Cl)cc(Cl)c1)[C@@H]1[C@H](C(=O)O)[C@@H]2C=C[C@H]1C2 |
| Not Active | – | – | Cc1nc(NC(=O)[C@H]2CCCC[C@H]2C(=O)O)nn1C |
| Not Active | – | – | O=C(Nc1cccc(Br)c1)[C@H]1CCCC[C@H]1C(=O)O |
